Laboratory results published in ChEMBL document CHEMBL1128689, “Vinyl sulfones as mechanism-based cysteine protease inhibitors” (J Med Chem, 1995).

Experiments:
Cathepsin S [1] = target: T1, Cathepsin S (Homo sapiens, UniProt P25774); experiment: Compound is evaluated for inhibition kinetic constant Kinact for the cathepsin S
Outline: (§1)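 Fluorescence ex 380/em 450 nm, 5 min or to ≤1% activity. kobs from first-order fits, ≥6 inhibitor levels near Ki, fit to saturation equation; Ki corrected by 1+[S]/Km; duplicates.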
Target sequence in this assay (P25774 115-331 limits assumed): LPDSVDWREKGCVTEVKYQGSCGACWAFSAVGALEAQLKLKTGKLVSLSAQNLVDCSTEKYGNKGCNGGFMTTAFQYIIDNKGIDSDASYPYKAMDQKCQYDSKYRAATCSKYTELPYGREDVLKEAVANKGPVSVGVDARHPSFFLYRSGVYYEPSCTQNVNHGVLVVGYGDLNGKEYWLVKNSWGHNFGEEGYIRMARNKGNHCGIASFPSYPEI

Cathepsin B [2] = target: T2, Cathepsin B (Homo sapiens, UniProt P07858); experiment: Compound is evaluated for inhibitory potency against cathepsin B
Outline: (§2)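 Cathepsin B, ~5-10 nM, added to 50 mM phosphate pH 6.0, 2.5 mM EDTA, 2.5 mM DTT, 50 μM Z-Arg-Arg-AMC (Km 190 μM), DMF <1%, 25 °C. Fluorescence ex 380/em 450 nm over 5 min. kobs by first-order fit at ≥6 inhibitor concentrations; kirr and Ki app from saturation fit, Ki = Ki app/(1+[S]/Km); kirr/Ki also from 1/kobs vs 1/[I]; duplicates.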

Cruzipain = Cruzipain (Trypanosoma cruzi, UniProt P25779); experiment: Compound is evaluated for inhibitory potency against Cruzaine
Chain of Cruzipain (P25779 whole entry): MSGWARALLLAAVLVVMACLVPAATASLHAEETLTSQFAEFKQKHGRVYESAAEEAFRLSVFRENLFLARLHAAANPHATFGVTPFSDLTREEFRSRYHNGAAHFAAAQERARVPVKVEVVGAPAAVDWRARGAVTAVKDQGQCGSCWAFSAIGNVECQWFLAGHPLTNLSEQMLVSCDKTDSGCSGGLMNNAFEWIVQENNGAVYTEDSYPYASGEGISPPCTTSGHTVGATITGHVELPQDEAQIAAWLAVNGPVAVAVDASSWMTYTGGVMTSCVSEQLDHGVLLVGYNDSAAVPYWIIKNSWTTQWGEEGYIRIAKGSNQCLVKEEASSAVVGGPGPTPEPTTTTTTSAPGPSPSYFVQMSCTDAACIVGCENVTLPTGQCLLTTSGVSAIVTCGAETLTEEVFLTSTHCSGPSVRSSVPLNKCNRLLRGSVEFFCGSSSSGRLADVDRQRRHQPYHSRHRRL
Outline: (§3)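 Enzyme (~1-5 nM) starts the reaction with substrate and inhibitor present. Fluorescence ex 380/em 450 nm for 5 min. kobs from first-order fits at ≥6 inhibitor concentrations; Ki app corrected by 1+[S]/Km; second-order constant from 1/kobs vs 1/[I] slope; duplicates.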

Cathepsin S [3] = target: T1, Cathepsin S; experiment: Compound is evaluated for inhibitory potency against cathepsin S; outline: as §1
Target sequence in this assay (P25774 whole entry): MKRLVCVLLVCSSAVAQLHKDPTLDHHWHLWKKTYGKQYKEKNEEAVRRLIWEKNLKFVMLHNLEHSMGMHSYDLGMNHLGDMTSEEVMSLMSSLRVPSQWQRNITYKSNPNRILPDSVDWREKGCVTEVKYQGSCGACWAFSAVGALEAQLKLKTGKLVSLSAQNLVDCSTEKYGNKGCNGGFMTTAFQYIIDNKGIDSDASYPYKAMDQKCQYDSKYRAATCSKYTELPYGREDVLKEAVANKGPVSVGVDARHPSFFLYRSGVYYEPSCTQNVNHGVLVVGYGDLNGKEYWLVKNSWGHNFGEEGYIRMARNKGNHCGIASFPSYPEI

Procathepsin L [4] = target: T3, Procathepsin L (Homo sapiens, UniProt P07711); experiment: Compound is evaluated for inhibitory potency against cathepsin L
Outline: (§4)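 Fluorescence increase (ex 380, em 450 nm) followed 5 min or to ≤1% activity. kobs by first-order fit at ≥6 inhibitor levels near Ki, fit to saturation equation; Ki = Ki app/(1+[S]/Km); duplicates.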
Target sequence in this assay (P07711 whole entry): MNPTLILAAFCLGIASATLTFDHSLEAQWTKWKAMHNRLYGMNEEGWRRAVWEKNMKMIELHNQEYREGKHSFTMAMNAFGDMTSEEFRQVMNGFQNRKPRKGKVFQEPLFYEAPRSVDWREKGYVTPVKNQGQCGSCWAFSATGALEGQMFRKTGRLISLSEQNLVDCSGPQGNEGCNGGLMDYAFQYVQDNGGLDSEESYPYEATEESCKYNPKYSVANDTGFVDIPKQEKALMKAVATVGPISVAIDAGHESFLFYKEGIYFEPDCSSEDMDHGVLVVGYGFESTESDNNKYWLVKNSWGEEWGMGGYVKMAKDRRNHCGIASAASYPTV

Procathepsin L [5] = target: T3, Procathepsin L; experiment: Compound is evaluated for inhibition kinetic constant Kinact for the cathepsin L; outline: as §4
Target sequence in this assay (P07711 114-333 limits assumed): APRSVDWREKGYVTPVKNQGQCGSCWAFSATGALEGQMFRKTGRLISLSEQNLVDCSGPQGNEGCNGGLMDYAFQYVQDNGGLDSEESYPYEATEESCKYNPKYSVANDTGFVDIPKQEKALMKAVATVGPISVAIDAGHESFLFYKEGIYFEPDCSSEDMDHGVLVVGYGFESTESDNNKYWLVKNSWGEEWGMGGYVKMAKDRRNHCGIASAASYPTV

Cathepsin B [6] = target: T2, Cathepsin B; experiment: Compound is evaluated for inhibition kinetic constant Kirr for the cathepsin B; outline: as §2
[7] = target: Cruzipain (Trypanosoma cruzi) (UniProt P25779); experiment: Ratio of inhibition kinetic constants kinact and Ki against Cruzaine; outline: as §3
Chain of Cruzipain (Trypanosoma cruzi) (P25779 123-467 limits assumed): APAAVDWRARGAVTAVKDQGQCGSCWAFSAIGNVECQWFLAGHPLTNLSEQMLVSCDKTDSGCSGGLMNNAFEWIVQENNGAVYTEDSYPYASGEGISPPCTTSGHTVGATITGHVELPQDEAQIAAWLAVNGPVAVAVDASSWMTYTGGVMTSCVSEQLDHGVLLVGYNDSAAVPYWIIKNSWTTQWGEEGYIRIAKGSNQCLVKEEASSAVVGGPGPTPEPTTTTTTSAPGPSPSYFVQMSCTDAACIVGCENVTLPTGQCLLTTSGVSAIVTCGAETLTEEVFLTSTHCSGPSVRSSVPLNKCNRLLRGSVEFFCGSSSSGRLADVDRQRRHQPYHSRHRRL

[8] = target: Cruzipain (Trypanosoma cruzi) (UniProt P25779); experiment: Compound is evaluated for inhibition kinetic constant Kinact for the Cruzaine; outline: as §3
Procathepsin L [9] = target: T3, Procathepsin L; experiment: Compound is evaluated for inhibition kinetic constant (kobs/[I], 1/M.1/s) for cathepsin L; outline: as §4
Target sequence in this assay (P07711 114-333 limits assumed): as the sequence (P07711 114-333 limits assumed) above

Cathepsin B [10] = target: T2, Cathepsin B; experiment: Compound is evaluated for inhibition kinetic constant (kobs/[I], 1/M.s) for cathepsin B; outline: as §2
[11] = target: T4, Calpain-1 catalytic subunit (Homo sapiens) (UniProt P07384); experiment: Compound is evaluated for inhibition kinetic constant (kobs/[I], 1/M.1/s) for calpain 1
T4 sequence (whole entry): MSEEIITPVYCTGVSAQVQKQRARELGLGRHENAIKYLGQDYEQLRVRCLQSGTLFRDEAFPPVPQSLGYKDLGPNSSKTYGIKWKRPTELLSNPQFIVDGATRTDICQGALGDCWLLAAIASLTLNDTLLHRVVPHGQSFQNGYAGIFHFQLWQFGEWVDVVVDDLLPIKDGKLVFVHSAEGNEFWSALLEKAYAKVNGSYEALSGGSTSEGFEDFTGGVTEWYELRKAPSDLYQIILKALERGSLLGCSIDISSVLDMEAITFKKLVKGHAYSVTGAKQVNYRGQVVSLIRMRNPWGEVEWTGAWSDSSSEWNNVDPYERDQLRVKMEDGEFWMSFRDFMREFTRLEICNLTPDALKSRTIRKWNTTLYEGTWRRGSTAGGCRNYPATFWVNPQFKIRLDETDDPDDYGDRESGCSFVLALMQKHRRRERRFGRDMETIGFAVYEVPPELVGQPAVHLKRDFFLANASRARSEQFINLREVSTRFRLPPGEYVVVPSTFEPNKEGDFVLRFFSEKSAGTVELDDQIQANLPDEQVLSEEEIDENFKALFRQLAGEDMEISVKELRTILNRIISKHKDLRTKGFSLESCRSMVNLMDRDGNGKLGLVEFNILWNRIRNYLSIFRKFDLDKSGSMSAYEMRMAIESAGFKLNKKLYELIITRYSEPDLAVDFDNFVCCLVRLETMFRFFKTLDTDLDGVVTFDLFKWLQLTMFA
Outline: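 Enzyme ~20 nM is added last to substrate plus inhibitor at 25 °C. Fluorescence ex 380/em 450 nm for 5 min or until ≤1% activity. Progress curves fit first-order to kobs; reported as kobs/[I]; duplicate runs.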

[12] = target: Cruzipain (Trypanosoma cruzi) (UniProt P25779); experiment: Compound is evaluated for inhibition kinetic constant (kobs/[I], 1/M.1/s) for Cruzaine; outline: as §3
[13] = target: T5, Cathepsin K (Homo sapiens) (UniProt P43235); experiment: Compound is evaluated for inhibition kinetic constant (kobs/[I], 1/M.1/s) for cathepsin O2
T5 sequence (whole entry): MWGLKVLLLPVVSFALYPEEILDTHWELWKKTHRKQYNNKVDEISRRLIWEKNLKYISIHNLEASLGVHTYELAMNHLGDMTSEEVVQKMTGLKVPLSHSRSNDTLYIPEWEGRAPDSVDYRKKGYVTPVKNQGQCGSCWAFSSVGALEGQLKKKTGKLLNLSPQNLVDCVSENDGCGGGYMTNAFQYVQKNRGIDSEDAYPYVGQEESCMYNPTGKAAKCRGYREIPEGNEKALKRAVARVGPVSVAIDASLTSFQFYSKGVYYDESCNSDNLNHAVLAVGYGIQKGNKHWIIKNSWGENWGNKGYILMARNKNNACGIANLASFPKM
Outline: (§5)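 Read at ex 380/em 450 nm for 5 min. Progress curves fit first-order for kobs at ≥6 inhibitor concentrations; kinact and Ki app from saturation fit, Ki corrected for substrate; ratio also from double-reciprocal slope; duplicates.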

Cathepsin B [14] = target: T2, Cathepsin B; experiment: Ratio of inhibition kinetic constants kirr and Ki against Cathepsin B; outline: as §2
Cathepsin K = target: T6, Cathepsin K (Homo sapiens, UniProt P43235); experiment: Compound is evaluated for inhibitory potency against cathepsin O2; outline: as §5
T6 sequence (P43235 whole entry): T5 sequence (whole entry)

[15] = target: T5, Cathepsin K (Homo sapiens); experiment: Compound is evaluated for inhibition kinetic constant Kinact for the cathepsin O2; outline: as §5
[16] = target: T5, Cathepsin K (Homo sapiens); experiment: Ratio of inhibition kinetic constants kinact and Ki against Cathepsin O2; outline: as §5
Cathepsin S [17] = target: T1, Cathepsin S; experiment: Ratio of inhibition kinetic constants kinact and Ki against Cathepsin S; outline: as §1
Target sequence in this assay (P25774 115-331 limits assumed): as the sequence (P25774 115-331 limits assumed) above

Procathepsin L [18] = target: T3, Procathepsin L; experiment: Ratio of inhibition kinetic constants kinact and Ki against Cathepsin L; outline: as §4
Target sequence in this assay (P07711 114-333 limits assumed): as the sequence (P07711 114-333 limits assumed) above

Cathepsin S [19] = target: T1, Cathepsin S; experiment: Compound is evaluated for inhibition kinetic constant (kobs/[I], 1/M.1/s) for cathepsin S; outline: as §1
Target sequence in this assay (P25774 115-331 limits assumed): as the sequence (P25774 115-331 limits assumed) above

Row | K inact (Cathepsin S [1]) | Ki (Cathepsin B [2]) | Ki (Cruzipain) | Ki (Cathepsin S [3]) | Ki (Procathepsin L [4]) | K inact (Procathepsin L [5]) | kirr (Cathepsin B [6]) | Ratio [7] | K inact [8] | k obs / 1 (Procathepsin L [9]) | k obs / 1 (Cathepsin B [10]) | k obs / 1 [11] | k obs / 1 [12] | k obs / 1 [13] | Ratio (Cathepsin B [14]) | Ki (Cathepsin K) | K inact [15] | Ratio [16] | Ratio (Cathepsin S [17]) | Ratio (Procathepsin L [18]) | SMILES | also measured
1 | 0.1 s⁻¹ | 150 nM | 48 nM | 1.8 nM | 18 nM | 0.14 s⁻¹ | 0.061 s⁻¹ | 1.04e+06 | 0.046 s⁻¹ |  |  |  |  |  |  |  |  |  |  |  | O=C(NC(=O)[C@H](Cc1ccc2ccccc2c1)NC(=O)[C@H](CCc1ccccc1)N/C=C/S(=O)(=O)c1ccc2ccccc2c1)NN1CCOCC1 | 
2 |  |  |  |  |  |  |  |  |  | 880000 M⁻¹ s⁻¹ | 0 M⁻¹ s⁻¹ | 5600 M⁻¹ s⁻¹ | 110000 M⁻¹ s⁻¹ | 25000 M⁻¹ s⁻¹ |  |  |  |  |  |  | CSCC[C@H](NC(=O)[C@H](CC(C)C)NC(=O)[C@H](CC(C)C)NC(C)=O)C(=O)/C=C/S(=O)(=O)c1ccccc1 | 
3 | 0.16 s⁻¹ | 39000 nM | 220 nM | 5.9 nM | 720 nM | 0.28 s⁻¹ | 0.17 s⁻¹ | 620000 | 0.13 s⁻¹ |  |  |  |  |  | 4250 | 230 nM | 0.17 s⁻¹ | 773000 | 2.63e+07 | 387000 | CC(C)C[C@H](NC(=O)[C@H](CCc1ccccc1)N/C=C/S(=O)(=O)c1ccccc1)C(=O)NC(=O)NN1CCOCC1 | 
4 | 0.085 s⁻¹ | 11000 nM | 360 nM | 11 nM | 1000 nM | 0.24 s⁻¹ | 0.17 s⁻¹ | 203000 | 0.072 s⁻¹ |  |  |  |  |  | 16400 | 30500 nM | 0.31 s⁻¹ | 10200 | 7.7e+06 | 224000 | O=C(NC(=O)[C@H](Cc1ccccc1)NC(=O)[C@H](CCc1ccccc1)N/C=C/S(=O)(=O)c1ccccc1)NN1CCOCC1 | 
5 |  |  |  |  |  |  |  |  |  | 28700 M⁻¹ s⁻¹ |  | 10800 M⁻¹ s⁻¹ |  | 815 M⁻¹ s⁻¹ |  |  |  |  |  |  | CC(C)C[C@H](NC(=O)NN1CCOCC1)C(=O)N[C@@H](CC(C)C)C(=O)N[C@@H](Cc1ccc(O)cc1)C(=O)/C=C/S(=O)(=O)c1ccccc1 | k obs / 1 (Cathepsin S [19]): 25100 M⁻¹ s⁻¹
6 |  |  |  |  |  |  |  |  |  | 2.24e+06 M⁻¹ s⁻¹ | 33000 M⁻¹ s⁻¹ |  | 450000 M⁻¹ s⁻¹ |  |  |  |  |  |  |  | O=C(NC(=O)[C@H](Cc1ccc2ccccc2c1)NC(=O)[C@H](CCc1ccccc1)N/C=C/S(=O)(=O)CCc1ccccc1)NN1CCOCC1 | k obs / 1 (Cathepsin S [19]): 2.9e+07 M⁻¹ s⁻¹
